HSV replic up – HSV replication enhancement; HSV replication augmentation in cells, fold increase; maximum fold increase; hit rate 0.005% among 220,000; AID 1956; in the data active means maximum fold increase above about 1.5; inconclusive means no clear call, values can overlap the other calls; tested in PC3 cells
HKDC1 inhibitor – inhibitors of human hexokinase HKDC1. Q2TB90. recombinant HKDC1, G6PDH/diaphorase resazurin coupled fluorescence. inhibition, % at 20 µM. hit rate 0.16% among 340,000;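 active means inhibition above about 35% when tested at 20 µM, limit read from the data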;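 further: plate controls were DMSO wells with enzyme for no effect and DMSO wells lacking enzyme for full effect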
Target sequence (Q2TB90 whole entry, looked up): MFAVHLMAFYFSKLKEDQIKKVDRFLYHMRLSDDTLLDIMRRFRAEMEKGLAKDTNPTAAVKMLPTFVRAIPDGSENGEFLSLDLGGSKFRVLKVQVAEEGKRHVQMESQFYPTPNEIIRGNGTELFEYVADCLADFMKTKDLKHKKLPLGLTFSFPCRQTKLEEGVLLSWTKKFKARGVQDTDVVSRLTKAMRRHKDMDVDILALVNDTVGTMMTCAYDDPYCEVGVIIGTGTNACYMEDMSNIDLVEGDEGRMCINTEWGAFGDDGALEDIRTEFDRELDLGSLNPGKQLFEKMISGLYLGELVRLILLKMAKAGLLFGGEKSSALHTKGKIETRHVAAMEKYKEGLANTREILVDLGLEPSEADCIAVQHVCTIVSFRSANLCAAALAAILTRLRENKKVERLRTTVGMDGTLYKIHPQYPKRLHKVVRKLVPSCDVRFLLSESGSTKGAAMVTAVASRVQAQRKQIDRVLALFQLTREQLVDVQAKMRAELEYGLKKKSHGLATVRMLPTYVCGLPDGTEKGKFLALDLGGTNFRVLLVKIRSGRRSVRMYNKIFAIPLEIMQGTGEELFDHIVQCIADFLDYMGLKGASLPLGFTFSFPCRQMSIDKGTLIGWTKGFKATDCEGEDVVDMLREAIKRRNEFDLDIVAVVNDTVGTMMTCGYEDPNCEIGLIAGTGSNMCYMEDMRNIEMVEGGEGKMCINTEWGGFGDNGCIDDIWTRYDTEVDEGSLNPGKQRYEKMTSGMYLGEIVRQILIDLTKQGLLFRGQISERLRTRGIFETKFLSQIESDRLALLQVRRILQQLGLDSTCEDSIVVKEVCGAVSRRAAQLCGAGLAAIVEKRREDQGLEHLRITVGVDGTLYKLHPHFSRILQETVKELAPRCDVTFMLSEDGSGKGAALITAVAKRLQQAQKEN
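Test system: recombinant HKDC1 (HK5) hexokinase enzyme, produced in-house / Doses: 20 µM test compound, 1% DMSO / Timing: 90 min, room temperature / Detection: G6PDH/diaphorase-coupled fluorescence, 1 mM NADP, 100 µM resazurin, 525/613 nm / Control set: DMSO wells with and without enzyme mix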
Dynein cargo inh – dynein cargo transport inhibition; z-score, hits read low; 3617.4 mouse cells, GR-EGFP nuclear translocation imaging; test concentration mostly 20 µM; stimulated with dexamethasone, 1 µM; active compounds read low; hit rate 0.47% among 220,000;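 active means plate z-score of nuclear minus cytoplasmic receptor signal below a set negative limit, without overly bright fluorescence or cell loss, cut at about -3.5 in these data, passing the limit was not always enough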;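 further: z-score of nuclear minus cytoplasmic ring GR-EGFP intensity difference per well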
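Schedule: 48 h induction, then 1 h compound, then 30 min agonist, 37 °C. Buffer or medium: tetracycline-free induction medium containing charcoal-stripped FBS. Reagent: 1.0 µM final dexamethasone stimulus. Evaluation: nuclear versus cytoplasmic GR-EGFP signal, averaged per well. Signal: high-content fluorescence imaging after fixation.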
TbHK1 inh – blocks Trypanosoma brucei hexokinase 1 activity; recombinant TbHK1, G6PDH-coupled NADH A340; inhibition, % at 10 µM; hit rate 0.11% among 220,000;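 active means inhibition of 50% or more in the single-dose primary screen; inactive means inhibition below 50%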
Autophagy HCS – alters autophagy in cells; MEF GFP-LC3 puncta imaging; test concentration mostly 10 µM; hit rate 0.98% among 190,000; calls only at 10 µM (by protocol); AID 463193;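 active means percentage of spot-positive cells more than 3 SD above its plate mean, without a fluorescence outlier flag or 80% toxicity; inconclusive means no clear call, values can overlap the other calls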;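 further: spot-positive cell cutoff set from DMSO-treated cells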
PERK inhibitor – human PERK inhibition, primary cell-based screen. inhibition, % at 5.6 µM. hit rate 0.17% among 220,000. AID 1416. CHO PERK-DD fusion, SEAP luminescence translation reporter. Q9NZJ5;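 active means inhibition above the mean inhibition of all tested compounds plus 3 SD, set separately per screening campaign, cut at about 2.9% in these data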;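 further: PERK kinase domain activated by AP20187 dimerizer at 100 nM; 0% = DMSO with dimerizer and 100% = rapamycin at 8.4 µM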
An asterisk follows results filed as active; i = inactive; ? = inconclusive; . = no result given; + = active, no number. Rows were chosen to be rich in hits. Some 1.2% of all compounds tested hit in one or more screens of this group.

SMILES | HSV replic up | HKDC1 inhibitor | Dynein cargo inh | TbHK1 inh | Autophagy HCS | PERK inhibitor
NC1=C(Cl)C(=O)c2ccccc2C1=O | . | -16 | . | . | . | .
CC(=O)c1ccccc1NC(=O)CSc1nc2ccccc2c(=O)n1CCCN1CCOCC1 | . | 1 | . | . | . | .
CC1(C)CC(=O)C(CC2=C(O)CC(C)(C)CC2=O)C(=O)C1 | i | 1 | -0.064 | 5 | i | 2
Cc1c(C(=O)Nc2ccc(Cl)cc2)c2ccccn2c1C(=O)c1ccc(F)cc1 | i | 3 | -0.16 | -11 | + | 2
O=[N+]([O-])c1cccc(/C=C/c2ccc3cccc(O)c3n2)c1 | . | 4 | . | . | . | .
CC(C)(C)NC(=O)C(c1ccc(-c2ccccc2)cc1)N(C[C@H]1CC[C@@H]([C@@H]2CC[C@H](CO)O2)O1)C(=O)c1ccccc1F (some centres not stated) | . | 2 | . | . | . | .
COc1ccc(Nc2nc(N3CCCC3)nc3ccccc23)c(OC)c1 | i | 0 | -0.15 | -19 | + | -2
CS(=O)(=O)N(CC(=O)N1CCc2ccccc2C1)c1ccc(Cl)cc1F | . | -2 | . | . | . | .
CC(C)(C)c1ccc(CNC(=O)C2CCCN2C(=O)Nc2ccccc2)cc1 (configuration not stated) | . | -1 | . | . | . | .
COc1ccc(CCOC(=O)c2ccc(N)c([N+](=O)[O-])c2)cc1 | . | 3 | . | . | . | .
CCCCCNC(=O)CSC1=N/C(=C\c2ccc(Cl)c(Cl)c2)C(=O)N1CC | i | -8 | 0.18 | 7 | i | 3.0*
Cn1nc([N+](=O)[O-])nc1Sc1nnc(-c2ccccc2)o1 | i | -1 | -3.7* | -2 | i | 0
Cc1cccc(NC(=S)N(Cc2ccc(Cl)cc2)Cc2ccc(C(=O)O)cc2)c1 | i | -7 | -0.1 | 6 | + | 1
COC(=O)c1ccc(C(=O)OC)c(NC(=O)C2CC(=O)N(C3CCCC3)C2)c1 (configuration not stated) | . | -1 | . | . | . | .
C#CCSc1nccc(-c2nn(-c3ccc(C)cc3)ccc2=O)n1 | i | 1 | 0.65 | -31 | i | -1
COc1ccccc1NC(=O)c1ccc(-c2ccc(Br)cc2)o1 | i | -4 | -0.65 | -14 | i | -1
CC(OC(=O)[C@@H]1CCCN1C(=O)c1cccs1)C(=O)Nc1cccc([N+](=O)[O-])c1 (some centres not stated) | . | -2 | . | . | . | .
Cc1cccc(C)c1NC(=O)COC(=O)c1c2c(nc3ccccc13)/C(=C\c1ccc3c(c1)OCO3)CCC2 | ? | 2 | -0.11 | -8 | + | 0
O=C(/C=C/c1cccc(F)c1)OCC(=O)N1CCc2ccccc21 | . | -4 | . | . | . | .
CCCCN(C)C(=O)C1CCN(Cc2cccc(OCc3ccccc3)c2)CC1 | . | -5 | . | . | . | .
N#CCSc1nnc(-c2sc3ccccc3c2Cl)o1 | i | 12 | -0.13 | -2 | + | 2
CCN(CC)c1ccc(S(=O)(=O)N2CCOCC2)cc1NC(=O)Nc1ccccc1 | . | -7 | . | . | . | .
CCOCCCNc1nc2c(C)cccn2c(=O)c1/C=C1\SC(=S)N(CC(C)C)C1=O | . | 1 | -1.8 | -8 | + | 1
Oc1c(N=Nc2ccccn2)ccc2ccccc12 | i | -3 | -0.74 | 5 | + | 0
COc1ccc(C(=O)NCC(=O)OC2CCCCC2=O)cc1 (configuration not stated) | i | -4 | 1.7 | -2 | i | 3.6*
SMILES | HSV replic up | HKDC1 inhibitor | Dynein cargo inh | TbHK1 inh | Autophagy HCS | PERK inhibitor
COc1ccc(CCNC(=O)C2CCCN(S(=O)(=O)N3CC(C)CC(C)C3)C2)cc1OC (configuration not stated) | . | 1 | . | . | . | .
CCN(CCCNC(=O)COc1cc(=O)n(CC)c2ccccc12)Cc1ccccc1 | i | -1 | 0.23 | 5 | + | 0
CCc1cc(C(=O)N(CC)CC(=O)Nc2ccc(OC)cc2)sc1C | . | 0 | . | . | . | .
CCN1/C(=C\c2ccc3cc(C)ccc3[n+]2CC)Sc2cc(C)c(C)cc21 | . | -1 | -1.2 | 4 | + | 0
O=C1C=CC(=O)N1CCCCCCN1C(=O)C=CC1=O | i | -9 | -4* | -1 | i | 0
COc1cccc(/C=N/Nc2ccc([N+](=O)[O-])cn2)c1O | . | 36* | . | . | . | .
Cc1cscc1NC(=O)/C=C/C(=O)O | i | -6 | 1.3 | -4 | . | 3.5*
CN(C)C1(CNC(=O)C2CCN(S(=O)(=O)c3ccccc3C(F)(F)F)CC2)CCCCC1 | . | 0 | . | . | . | .

Screens from PubChem BioAssay.
